Laboratory results: ChEMBL document CHEMBL1141578, “Structure-based optimization of cephalothin-analogue boronic acids as beta-lactamase inhibitors” (Bioorg Med Chem, 2008)

Tests used:
[1] = Inhibition of beta lactamase TEM1
[2] = Inhibition of beta lactamase TEM30
[3] = Inhibition of AmpC beta lactamase
[4] = Inhibition of AmpC beta lactamase N289A mutant
Method in brief: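 Rates were taken at steady state after the lag phase. Ki came from progress curves with and without inhibitor (Waley method), averaged over five inhibitor concentrations giving ≥50% inhibition, each in triplicate.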

Ki [3] [µM] | SMILES | Ki [1] [µM] | Ki [2] [µM] | Ki [4] [µM]
0.32 | O=C(Cc1cccs1)NCB(O)O | – | – | –
0.035 | O=C(Cc1cccs1)N[C@H](B(O)O)c1ccccc1 | – | – | –
– | O=C(O)/C=C/c1cccc([C@H](NC(=O)Cc2cccs2)B(O)O)c1 | 0.106 | 3.8 | 0.0028
18.5 | CC(=O)NCB(O)O [ACETAMIDOMETHYLBORONIC ACID] | – | – | –
0.32 | CC(=O)OCC1=C(C(=O)O)N2C(=O)[C@@H](NC(=O)Cc3cccs3)[C@H]2SC1 [CEPHALOTHIN] | – | – | –
1000 | CB(O)O [METHANE BORONIC ACID] | – | – | –

SMILES | Ki [3] [µM] | Ki [1] [µM] | Ki [2] [µM] | Ki [4] [µM]
O=C(Cc1cccs1)N[C@H](B(O)O)c1cccc(C(=O)O)c1 | 0.001 | 0.064 | 7.8 | 0.017
